The values below come from PubChem BioAssay AID504382 (The Scripps Research Institute Molecular Screening Center, 2011).

In all, about 2,500 compounds went through this assay and about 460 (18%) were called active.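 How the source made its calls: active means mean activation above a cutoff of low control average plus 3 SD from the earlier screen (cut at about 12% in these data); inactive means the rest.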 The list is a sample of the results.

A short description of the assay: IANBD-channel fluorescence artefacts in buffer – biochemical, artefact control for cardiac RTF calcium sensitizer project, confirmation (AID 504382). As to conditions: IANBD fluorescence interference counterscreen, EC20 Ca2+, at 7.2 µM, stronger effect = higher value, scaled: EC20 calcium 0, EC100 calcium 100. An outline of the steps:
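Technique: fluorescence, 480/540 nm / Medium: MOPS-based buffer with KCl, MgCl2, EGTA, NTA, DTT, pH 7.2 / Probe or stimulus: calcium at EC20 level, 0.472 mM final / Repeats: triplicate wells per compound / Times: 15 min compound exposure at 25 °C / Measure: compound fluorescence interference relative to control well signal range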
Consider `CCc1ccc(C(=O)Nc2cccnc2Oc2ccc(Cl)cc2)cc1`, for which the fluorescence artifact activation was 3.19% (inactive). With `CCN1CC=C2C(C#N)=C(N)C(C#N)(C#N)[C@H](c3ccoc3)[C@H]2C1` the figure was 0.03% (inactive); with `Cc1cccc(NC(=S)Nc2ccc(N3CCOCC3)cc2)c1C`, 0.78% (inactive). Consider `CCOc1ccccc1C(=O)NN1C(=O)CCC1=O`, for which the fluorescence artifact activation is 3.75% (inactive). As for `CCSc1nnc(-c2sc3nnc(-c4ccccc4)c(-c4ccccc4)c3c2N)o1`, the fluorescence artifact activation was 0.15% (inactive). For the compound `CCN1/C(=C/C=C/c2oc3ccc(-c4ccccc4)cc3[n+]2CC)Oc2ccc(-c3ccccc3)cc21`, the fluorescence artifact activation was -0.02% (inactive). With `Cc1ccc(NC(=O)COc2ccc(/C=N/NC(=O)CSCc3ccccc3)cc2)cc1` the figure was 12.9% (active); with `CCN(C(=O)c1cnc(NC(C)C)cc1C(F)(F)F)c1ccc(Cl)cc1`, -0.05% (inactive); with `COc1cc(OC)c(NC(=O)c2cc3ccccc3cc2O)cc1Cl`, 0.48% (inactive).

As to `C(=N\c1nc2ccccc2n1CCN1CCOCC1)/c1cccs1`, the fluorescence artifact activation is -0.03% (inactive). Regarding `COc1ccc(C(=O)OC/C(O)=C(\C#N)c2nc3ccccc3[nH]2)cc1S(=O)(=O)N1CCOCC1`, the fluorescence artifact activation was 0.13% (inactive).

On to `C/C(=N\NC(=O)c1ccccc1)c1ccc(NC(=O)c2cccs2)cc1`, for which the fluorescence artifact activation was 0.85% (inactive). As for `COc1cc(/C=C2\Oc3cc(O)ccc3C2=O)ccc1O`, the fluorescence artifact activation is 0.16% (inactive). With `S=C(NCCCN1CCOCC1)Nc1ccc(-c2nc3ccccc3[nH]2)cc1` the figure was 0.17% (inactive). With `C[n+]1ccc(/C=C/c2c[nH]c3ccc(F)cc23)cc1` the figure was 0.16% (inactive). The value for `Cc1nn(C)c(NC(=O)c2ccccc2Cl)c1Cl` was 18.7% (active).

`COc1ncnc2c1NC1=C(S2)C(=NCCC(=O)O)CC(C)(C)C1`: the fluorescence artifact activation is 19.4% (active).

On to `Cc1cc(C)n2nc(C(=O)N3CCCC(Nc4ccc(C(C)C)cc4)C3)cc2n1` (centres undefined), for which the fluorescence artifact activation is 2.67% (inactive). With `O=C(O)/C=C/C(=O)NCc1csc2ccccc12` the figure was 94.3% (active); with `Cc1cc(O)c(CN(C)C)c2c1C(=O)/C(=C/c1ccco1)O2`, 0% (inactive); with `COc1ccc(-c2cc3ncc(-c4ccccc4)c(N)n3n2)cc1`, 1.7% (inactive). The value for `COC(=O)Cc1ccc(NC(=S)NCCCN2CCOCC2)cc1` was -0.02% (inactive).

In the case of `Cc1ccc(SCC(=O)OCC(=O)NCc2cccs2)cc1`, the fluorescence artifact activation was 2.52% (inactive). The value for `O=C(Cc1ccccc1Cl)Nc1cccnc1` was 1.8% (inactive); that for `COc1ccc(CNC(=O)c2cc3c(s2)CS(=O)C3)cc1` (centres undefined) was 0.1% (inactive); that for `CCc1cc[n+](-c2nc([O-])sc2C=O)cc1` was 2.36% (inactive). In the case of `CC(C)CC1=NN2C(=N)/C(=C\c3coc4ccccc4c3=O)C(=O)N=C2S1`, the fluorescence artifact activation was 2.69% (inactive).

Consider `N#C/C(=C(/O)COC(=O)COc1ccc(Cl)cc1)c1nc2ccccc2[nH]1`, for which the fluorescence artifact activation is 0% (inactive). The value for `CCOC(=O)c1[nH]cnc1C(=O)Nc1ccccn1` was 0.74% (inactive). With `CC1=NN(C(=O)c2ccc(Cn3ccc([N+](=O)[O-])n3)cc2)C(O)(C(F)(F)F)C1` (centres undefined) the figure was 5.1% (inactive); with `CC(NC(=O)COc1ccc(N(C)S(=O)(=O)c2ccccc2)cc1)c1ccccc1` (centres undefined), 0.07% (inactive). With `Cc1cc(N2C(=O)C(O)=C(C(=O)c3cccs3)C2c2ccc(F)cc2)no1` (centres undefined) the figure was 7.29% (inactive).

Turning to `O=c1oc2c3c4c(cc2c(C(F)(F)F)c1CCN1CCOCC1)CCCN4CCC3`, the fluorescence artifact activation is -0.03% (inactive). The value for `Oc1ccc2ccccc2c1C=NCc1cn2ccsc2n1` was -0.01% (inactive). With `CC(C)=CCC/C(C)=C/Cc1c(O)ccc(C(=O)/C=C/c2ccc(O)cc2)c1O` the figure was 177% (active); with `O=C(N1CCOCC1)N1CCC(n2nnc3ccccc32)CC1`, 0.06% (inactive). With `O=c1cc2oc3cc(O)c(O)cc3c(-c3ccccc3O)c-2cc1O`, the fluorescence artifact activation was 0.4% (inactive). The value for `CC1CC(C)CN(C(=O)Cn2c(-c3nonc3N)nc3ccccc32)C1` (centres undefined) was 0.07% (inactive).

Take `COc1cc(OC)c(OC)cc1/C=C/C(=O)c1ccc(NS(=O)(=O)c2ccc(C)cc2)cc1`: the fluorescence artifact activation was 0.29% (inactive). With `CCCn1c(=O)c(C(=O)NNC(=O)c2ccccc2[N+](=O)[O-])c(O)c2ccccc21` the figure was 5.02% (inactive); with `CC1(C)CC(=O)C(C=Nc2cc(C(=O)c3ccccc3)ccc2N)=C(O)C1`, 6.24% (inactive); with `Cc1cc(Cn2nc(C(=O)NCC3CC3)cc2-c2ccccc2)on1`, 0.04% (inactive). With `COC(=O)[C@H](Cc1ccccc1)NC(=O)Nc1ccc(OC)cc1` the figure was 0.02% (inactive); with `Cc1cccc(NC2=Nc3ccccc3N3C2=Nc2c(c(C)nn2-c2ccccc2)C3c2ccc(O)c(O)c2)c1` (centres undefined), 96.4% (active). Consider `CCOC(=O)/C(C#N)=N\Nc1cc(Cl)ccc1OC`, for which the fluorescence artifact activation is 0.07% (inactive). The value for `O=c1oc2ccccc2cc1-c1ccc(O)cc1O` was 30.6% (active); that for `O=c1c2ccccc2cnn1Cc1n[nH]c(=S)n1-c1ccccc1Cl` was 2.78% (inactive); that for `COc1cc(C(=O)Nc2ccc(Cl)c(C(F)(F)F)c2)cc(OC)c1OC` was 0.1% (inactive).

As for `Cc1ccc(-c2nc(N)sc2CC(=O)OCC(=O)NCCC(C)C)cc1`, the fluorescence artifact activation is 2.4% (inactive). The value for `O=C(Cc1c(F)cccc1Cl)Nc1nccs1` was 0.01% (inactive); that for `CN(C)c1ccc(/C=C(\C#N)C(=O)Nc2nc3c(s2)CCN(Cc2ccccc2)C3)cc1` was 0.06% (inactive). The value for `O=C1S/C(=C/c2ccc(N3CCOCC3)o2)C(=O)N1Cc1c(F)cccc1Cl` was 5.76% (inactive); that for `CCCCCCCC(=O)Nc1ccc(S(=O)(=O)Nc2nccs2)cc1` was 12.5% (active). On to `Cc1onc(-c2c(F)cccc2Cl)c1C(N)=S`, for which the fluorescence artifact activation was 6.57% (inactive). With `O=C(N/N=C/c1c(O)n(-c2ccc(Cl)cn2)c(=O)c2ccccc12)c1ccncc1` the figure was 0.02% (inactive); with `O=C(N/N=C/c1ccc2c(c1)OCO2)/C(=C/c1ccc2c(c1)OCO2)NC(=O)c1ccccc1`, 0.46% (inactive). With `Cc1ccc(N=Cc2sc(O)c3ccccc23)c(C)c1` the figure was 0.06% (inactive). The value for `CN1C(=O)/C(=C\C=C2/CCCN2C)N(C)C1=S` was 56.9% (active). In the case of `O=c1[nH]c2ccccc2nc1/C=C(\O)c1cccs1`, the fluorescence artifact activation is 1.76% (inactive). Regarding `O=[n+]1c2c(n([O-])c3ccccc31)CCC2`, the fluorescence artifact activation was 8.78% (inactive).

Turning to `O=C(CSCc1c(F)cccc1Cl)Nc1ccccc1C(=O)N1CCOCC1`, the fluorescence artifact activation is 2.06% (inactive). With `O=C(CC1SC(N2CCCCC2)=NC1=O)Nc1ccc(C(=O)NCc2ccccc2)cc1` (centres undefined) the figure was 3.4% (inactive); with `CCC1(c2ccccc2)NC(=O)N(CC(=O)Nc2ccc(OC)nc2)C1=O` (centres undefined), -0.05% (inactive).

On to `Cn1cccc1/C=C1\SC(=S)N(NC(=O)c2ccc(Cl)cc2)C1=O`, for which the fluorescence artifact activation is 0.86% (inactive).

Consider `Cc1cccn2c(=O)c(/C=C3\SC(=S)NC3=O)c(NCCCN3CCOCC3)nc12`, for which the fluorescence artifact activation was 21.4% (active). On to `COc1cc(NC(=O)C2CCCCN2)ccc1OCC(C)C` (centres undefined), for which the fluorescence artifact activation is 2.06% (inactive). The value for `CCOc1ccc2cc(/C=C/C(=O)c3ccco3)c(Cl)nc2c1` was 0.34% (inactive). The value for `C[C@H](O)C(=O)C1=Nc2c(nc(N)[nH]c2=O)NC1` was 0.04% (inactive). With `CC(=O)C1=C(C)N(Cc2ccccc2)C(=O)N[C@@H]1c1cccc(C(F)(F)F)c1` the figure was -0.08% (inactive); with `CCN=C(NC#N)SCc1c(F)cccc1Cl`, 0.17% (inactive). For `COC(=O)C1=C(O)/C(=C\c2ccc(CNS(=O)(=O)c3ccc(Cl)cc3)o2)N=C1C`, the fluorescence artifact activation was 0.18% (inactive). With `CCO[C@@H]1OC(C(=O)O)=C[C@H](c2coc3ccccc3c2=O)[C@H]1CCCO` the figure was 1.71% (inactive); with `COc1ccccc1NS(=O)(=O)c1cc(NC(=O)c2cc3ccccc3oc2=O)ccc1C`, 16.8% (active).

Turning to `Cc1cc(C(=O)O)ccc1-c1ccc(/C=C2\SC(=O)N(CC(=O)Nc3ccc4c(c3)OCO4)C2=O)o1`, the fluorescence artifact activation was 0.42% (inactive). With `S=C(Nc1ccc(N2CCOCC2)cc1)Nc1ccc2nc(-c3ccco3)c(-c3ccco3)nc2c1` the figure was 8.46% (inactive). For the compound `Oc1sc(C=Nc2ccccc2)c2ccccc12`, the fluorescence artifact activation was -0.05% (inactive). The value for `CC/C(=C/c1sc2ccccc2[n+]1CC)SC` was 2.16% (inactive); that for `CCn1c(NC(=O)Nc2cccc(C)c2C)cc2sccc21` was 0.08% (inactive); that for `CN(CC(=O)Nc1ccccc1Cl)C(=O)c1cc(=O)[nH]c2ccccc12` was 17.4% (active). The value for `Fc1ccc(C2=CC(c3ccco3)n3ncnc3N2)cc1` (centres undefined) was 3.08% (inactive). As for `O=C(c1cccs1)N1CCN=C1SCc1cccc(F)c1`, the fluorescence artifact activation was 0.02% (inactive). The value for `COc1ccc(/C=C/c2nc3sc4c(c3c(=O)o2)CCC4)cc1` was 121% (active); that for `COC(=O)C1=C(C(=O)c2ccc(C)cc2)C(c2ccc(OC)c(OC)c2)n2nnnc2N1` (centres undefined) was 0% (inactive). The value for `N#C/C(=C/c1ccc(N2CCOCC2)o1)c1ccc(Cl)cc1` was 0% (inactive); that for `Cc1ccc(-c2nc3sc(C#N)c(N)n3c(=O)c2C#N)cc1` was 0.13% (inactive). With `Cc1cc(C)n(CC(O)COc2ccccc2)n1` (centres undefined) the figure was 0.59% (inactive); with `CCCCCCn1c(=O)[nH]c2nc3cc(N)c(C)cc3nc2c1=O`, 45.6% (active); with `Cc1cc2nc3c(=O)[nH]c(=O)[nH]c3nc2c([N+](=O)[O-])c1N`, 0.02% (inactive). Turning to `CCN(CC)c1ccc(/C=C2/SC(=O)N(C(C)C)C2=O)o1`, the fluorescence artifact activation is 8.25% (inactive).
